The text below walks through data of ChEMBL document CHEMBL1275306, “Synthesis and cytotoxicity evaluation of 1-[3-(9H-carbazol-4-yloxy)-2-hydroxypropyl]-3-aryl-1H-pyrazole-5-carboxylic acid derivatives” (Eur J Med Chem, 2010).

Calls of active or inactive are those of the source. The calls are words filed in the database; no cut-off is given here.

The first test deals with A549. The test can be described thus: Cytotoxicity against human A549 cells after 48 hrs by SRB assay. The class given is functional, cell-based.
Conditions: not given
The gist of the method: (§1)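 Cells grown in minimal essential medium with 10% FBS, penicillin and streptomycin, then exposed in triplicate to […] test agent or doxorubicin for 48 h at 37 °C under 5% CO2. Cells fixed with cold TCA, stained with 0.4% SRB in 1% acetic acid; bound dye dissolved in buffer, OD read at 565 nm. Viability expressed as % of untreated cells; IC50 by non-linear regression.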
With `O=C(O)c1cc(-c2cccc([N+](=O)[O-])c2)nn1CC(O)COc1cccc2[nH]c3ccccc3c12` (stereo not drawn), the Activity entry is “Dose-dependent effect”.
On the same count and under the same terms, next, `COc1cccc2c1C(=O)c1c(O)c3c(c(O)c1C2=O)C[C@@](O)(C(=O)CO)C[C@@H]3O[C@H]1C[C@H](N)[C@H](O)[C@H](C)O1`: “Dose-dependent effect”; `COc1cccc(-c2cc(C(=O)O)n(CC(O)COc3cccc4[nH]c5ccccc5c34)n2)c1` (stereo not drawn): “Dose-dependent effect”; `COc1ccc(-c2cc(C(=O)O)n(CC(O)COc3cccc4[nH]c5ccccc5c34)n2)cc1` (stereo not drawn): “Dose-dependent effect”.
The same measure, in the same setting: next, `Cc1cccc(-c2cc(C(=O)O)n(CC(O)COc3cccc4[nH]c5ccccc5c34)n2)c1` (stereo not drawn): “Dose-dependent effect”; `O=C(O)c1cc(-c2ccc([N+](=O)[O-])cc2)nn1CC(O)COc1cccc2[nH]c3ccccc3c12` (stereo not drawn): “Dose-dependent effect”; `O=C(O)c1cc(-c2ccccc2[N+](=O)[O-])nn1CC(O)COc1cccc2[nH]c3ccccc3c12` (stereo not drawn): “Dose-dependent effect”.
The same measure, in the same setting: next, `Cc1ccc(-c2cc(C(=O)O)n(CC(O)COc3cccc4[nH]c5ccccc5c34)n2)cc1` (stereo not drawn): “Dose-dependent effect”.

Another test deals with SK-N-SH. The test can be described thus: Cytotoxicity against human SK-N-SH cells at 0.1 uM after 48 hrs by SRB assay.
Conditions: not given
The class given is functional, cell-based. In short, it runs like this: as §1
(Sulforhodamine B stains cellular protein and so reports cell mass.)
`Cc1cccc(-c2cc(C(=O)O)n(CC(O)COc3cccc4[nH]c5ccccc5c34)n2)c1` (stereo not drawn): the result was Active.

The subject of a further test is MCF7. The test can be described thus: Cytotoxicity against human MCF7 cells at 0.1 to 5 uM by SRB assay. The class given is functional, cell-based. Conditions: TDE = time-dependent effect. The gist of the method: as §1
With `O=C(O)c1cc(-c2cccc([N+](=O)[O-])c2)nn1CC(O)COc1cccc2[nH]c3ccccc3c12` (stereo not drawn), the Activity entry was “tde”.
Take `COc1cccc2c1C(=O)c1c(O)c3c(c(O)c1C2=O)C[C@@](O)(C(=O)CO)C[C@@H]3O[C@H]1C[C@H](N)[C@H](O)[C@H](C)O1`: the Activity entry was “tde”.
`COc1cccc(-c2cc(C(=O)O)n(CC(O)COc3cccc4[nH]c5ccccc5c34)n2)c1` (stereo not drawn): the Activity entry is “tde”.
On the same count and under the same terms, next, `COc1ccc(-c2cc(C(=O)O)n(CC(O)COc3cccc4[nH]c5ccccc5c34)n2)cc1` (stereo not drawn): “tde”; `Cc1cccc(-c2cc(C(=O)O)n(CC(O)COc3cccc4[nH]c5ccccc5c34)n2)c1` (stereo not drawn): “tde”; `O=C(O)c1cc(-c2ccc([N+](=O)[O-])cc2)nn1CC(O)COc1cccc2[nH]c3ccccc3c12` (stereo not drawn): “tde”.
For `O=C(O)c1cc(-c2ccccc2[N+](=O)[O-])nn1CC(O)COc1cccc2[nH]c3ccccc3c12` (stereo not drawn), the Activity result was “tde”.
The same measure, in the same setting: next, `Cc1ccc(-c2cc(C(=O)O)n(CC(O)COc3cccc4[nH]c5ccccc5c34)n2)cc1` (stereo not drawn): “tde”.

For the next test, the system named is SK-N-SH. The test can be described thus: Cytotoxicity against human SK-N-SH cells at 0.5 uM after 48 hrs by SRB assay. The class given is functional, cell-based.
Conditions: not given
Regarding `O=C(O)c1cc(-c2cccc([N+](=O)[O-])c2)nn1CC(O)COc1cccc2[nH]c3ccccc3c12` (stereo not drawn), the outcome was Active.
Same read-out and setting: the same measure for `COc1cccc(-c2cc(C(=O)O)n(CC(O)COc3cccc4[nH]c5ccccc5c34)n2)c1` (stereo not drawn): “Active”; for `COc1ccc(-c2cc(C(=O)O)n(CC(O)COc3cccc4[nH]c5ccccc5c34)n2)cc1` (stereo not drawn): “Active”; for `Cc1cccc(-c2cc(C(=O)O)n(CC(O)COc3cccc4[nH]c5ccccc5c34)n2)c1` (stereo not drawn): “Active”.
Still for that read-out and setting: next, `O=C(O)c1cc(-c2ccc([N+](=O)[O-])cc2)nn1CC(O)COc1cccc2[nH]c3ccccc3c12` (stereo not drawn): “Active”.
Regarding `O=C(O)c1cc(-c2ccccc2[N+](=O)[O-])nn1CC(O)COc1cccc2[nH]c3ccccc3c12` (stereo not drawn), the outcome was Active.
`Cc1ccc(-c2cc(C(=O)O)n(CC(O)COc3cccc4[nH]c5ccccc5c34)n2)cc1` (stereo not drawn): the outcome was Active.

The subject of another test is SK-N-SH. The test can be described thus: Cytotoxicity against human SK-N-SH cells at 0.1 to 5 uM by SRB assay. Conditions: TDE = time-dependent effect. It is filed as functional, cell-based. The gist of the method:
as §1
On to `O=C(O)c1cc(-c2cccc([N+](=O)[O-])c2)nn1CC(O)COc1cccc2[nH]c3ccccc3c12` (stereo not drawn), for which the Activity result is “tde”.
Still for that read-out and setting: next, `COc1cccc2c1C(=O)c1c(O)c3c(c(O)c1C2=O)C[C@@](O)(C(=O)CO)C[C@@H]3O[C@H]1C[C@H](N)[C@H](O)[C@H](C)O1`: “tde”; `COc1cccc(-c2cc(C(=O)O)n(CC(O)COc3cccc4[nH]c5ccccc5c34)n2)c1` (stereo not drawn): “tde”; `COc1ccc(-c2cc(C(=O)O)n(CC(O)COc3cccc4[nH]c5ccccc5c34)n2)cc1` (stereo not drawn): “tde”.
Same read-out and setting: next, `Cc1cccc(-c2cc(C(=O)O)n(CC(O)COc3cccc4[nH]c5ccccc5c34)n2)c1` (stereo not drawn): “tde”; `O=C(O)c1cc(-c2ccc([N+](=O)[O-])cc2)nn1CC(O)COc1cccc2[nH]c3ccccc3c12` (stereo not drawn): “tde”; `O=C(O)c1cc(-c2ccccc2[N+](=O)[O-])nn1CC(O)COc1cccc2[nH]c3ccccc3c12` (stereo not drawn): “tde”.
The same measure, in the same setting: the same measure for `Cc1ccc(-c2cc(C(=O)O)n(CC(O)COc3cccc4[nH]c5ccccc5c34)n2)cc1` (stereo not drawn): “tde”.

Another test deals with A549. Briefly: Cytotoxicity against human A549 cells at 0.1 to 5 uM by SRB assay. The class given is functional, cell-based. Conditions: TDE = time-dependent effect. The gist of the method:
as §1
Consider `O=C(O)c1cc(-c2cccc([N+](=O)[O-])c2)nn1CC(O)COc1cccc2[nH]c3ccccc3c12` (stereo not drawn), for which the Activity entry is “tde”.
The same measure, in the same setting: next, `COc1cccc2c1C(=O)c1c(O)c3c(c(O)c1C2=O)C[C@@](O)(C(=O)CO)C[C@@H]3O[C@H]1C[C@H](N)[C@H](O)[C@H](C)O1`: “tde”; `COc1cccc(-c2cc(C(=O)O)n(CC(O)COc3cccc4[nH]c5ccccc5c34)n2)c1` (stereo not drawn): “tde”.
Same read-out and setting: the same measure for `COc1ccc(-c2cc(C(=O)O)n(CC(O)COc3cccc4[nH]c5ccccc5c34)n2)cc1` (stereo not drawn): “tde”.
Same read-out and setting: the same measure for `Cc1cccc(-c2cc(C(=O)O)n(CC(O)COc3cccc4[nH]c5ccccc5c34)n2)c1` (stereo not drawn): “tde”; for `O=C(O)c1cc(-c2ccc([N+](=O)[O-])cc2)nn1CC(O)COc1cccc2[nH]c3ccccc3c12` (stereo not drawn): “tde”.
Take `O=C(O)c1cc(-c2ccccc2[N+](=O)[O-])nn1CC(O)COc1cccc2[nH]c3ccccc3c12` (stereo not drawn): the Activity result was “tde”.
Same read-out and setting: next, `Cc1ccc(-c2cc(C(=O)O)n(CC(O)COc3cccc4[nH]c5ccccc5c34)n2)cc1` (stereo not drawn): “tde”.

For another test, the system named is MCF7. Briefly: Cytotoxicity against human MCF7 cells after 48 hrs by SRB assay. It is filed as functional, cell-based.
Conditions: not given
The gist of the method: as §1
Take `O=C(O)c1cc(-c2cccc([N+](=O)[O-])c2)nn1CC(O)COc1cccc2[nH]c3ccccc3c12` (stereo not drawn): the Activity result was “Dose-dependent effect”.
Same read-out and setting: the same measure for `COc1cccc2c1C(=O)c1c(O)c3c(c(O)c1C2=O)C[C@@](O)(C(=O)CO)C[C@@H]3O[C@H]1C[C@H](N)[C@H](O)[C@H](C)O1`: “Dose-dependent effect”; for `COc1cccc(-c2cc(C(=O)O)n(CC(O)COc3cccc4[nH]c5ccccc5c34)n2)c1` (stereo not drawn): “Dose-dependent effect”.
The same measure, in the same setting: next, `COc1ccc(-c2cc(C(=O)O)n(CC(O)COc3cccc4[nH]c5ccccc5c34)n2)cc1` (stereo not drawn): “Dose-dependent effect”; `Cc1cccc(-c2cc(C(=O)O)n(CC(O)COc3cccc4[nH]c5ccccc5c34)n2)c1` (stereo not drawn): “Dose-dependent effect”; `O=C(O)c1cc(-c2ccc([N+](=O)[O-])cc2)nn1CC(O)COc1cccc2[nH]c3ccccc3c12` (stereo not drawn): “Dose-dependent effect”.
The same measure, in the same setting: next, `O=C(O)c1cc(-c2ccccc2[N+](=O)[O-])nn1CC(O)COc1cccc2[nH]c3ccccc3c12` (stereo not drawn): “Dose-dependent effect”.
For the molecule `Cc1ccc(-c2cc(C(=O)O)n(CC(O)COc3cccc4[nH]c5ccccc5c34)n2)cc1` (stereo not drawn), the Activity result is “Dose-dependent effect”.

For another test, the system named is SK-N-SH. Briefly: Cytotoxicity against human SK-N-SH cells after 48 hrs by SRB assay. The class given is functional, cell-based.
Conditions: not given
In short, it runs like this:
as §1
On to `O=C(O)c1cc(-c2cccc([N+](=O)[O-])c2)nn1CC(O)COc1cccc2[nH]c3ccccc3c12` (stereo not drawn), for which the Activity result is “Dose-dependent effect”.
Take `COc1cccc2c1C(=O)c1c(O)c3c(c(O)c1C2=O)C[C@@](O)(C(=O)CO)C[C@@H]3O[C@H]1C[C@H](N)[C@H](O)[C@H](C)O1`: the Activity entry is “Dose-dependent effect”.
Still for that read-out and setting: the same measure for `COc1cccc(-c2cc(C(=O)O)n(CC(O)COc3cccc4[nH]c5ccccc5c34)n2)c1` (stereo not drawn): “Dose-dependent effect”.
The same measure, in the same setting: next, `COc1ccc(-c2cc(C(=O)O)n(CC(O)COc3cccc4[nH]c5ccccc5c34)n2)cc1` (stereo not drawn): “Dose-dependent effect”; `Cc1cccc(-c2cc(C(=O)O)n(CC(O)COc3cccc4[nH]c5ccccc5c34)n2)c1` (stereo not drawn): “Dose-dependent effect”.
On the same count and under the same terms, next, `O=C(O)c1cc(-c2ccc([N+](=O)[O-])cc2)nn1CC(O)COc1cccc2[nH]c3ccccc3c12` (stereo not drawn): “Dose-dependent effect”; `O=C(O)c1cc(-c2ccccc2[N+](=O)[O-])nn1CC(O)COc1cccc2[nH]c3ccccc3c12` (stereo not drawn): “Dose-dependent effect”; `Cc1ccc(-c2cc(C(=O)O)n(CC(O)COc3cccc4[nH]c5ccccc5c34)n2)cc1` (stereo not drawn): “Dose-dependent effect”.

Another test has as its system SK-N-SH. The test can be described thus: Cytotoxicity against human SK-N-SH cells at 5 uM after 48 hrs by SRB assay. The class given is functional, cell-based.
Conditions: not given
In short, it runs like this: as §1
For `COc1ccc(-c2cc(C(=O)O)n(CC(O)COc3cccc4[nH]c5ccccc5c34)n2)cc1` (stereo not drawn), the outcome was Active.
Consider `Cc1cccc(-c2cc(C(=O)O)n(CC(O)COc3cccc4[nH]c5ccccc5c34)n2)c1` (stereo not drawn), for which the outcome was Active.
